Results from different studies.
Each line is one published result; the experiments were not run side by side.
Target: Tyrosine-protein kinase receptor TYRO3 (TYRO3, Homo sapiens, UniProt Q06418)
One construct used (Q06418 41-890): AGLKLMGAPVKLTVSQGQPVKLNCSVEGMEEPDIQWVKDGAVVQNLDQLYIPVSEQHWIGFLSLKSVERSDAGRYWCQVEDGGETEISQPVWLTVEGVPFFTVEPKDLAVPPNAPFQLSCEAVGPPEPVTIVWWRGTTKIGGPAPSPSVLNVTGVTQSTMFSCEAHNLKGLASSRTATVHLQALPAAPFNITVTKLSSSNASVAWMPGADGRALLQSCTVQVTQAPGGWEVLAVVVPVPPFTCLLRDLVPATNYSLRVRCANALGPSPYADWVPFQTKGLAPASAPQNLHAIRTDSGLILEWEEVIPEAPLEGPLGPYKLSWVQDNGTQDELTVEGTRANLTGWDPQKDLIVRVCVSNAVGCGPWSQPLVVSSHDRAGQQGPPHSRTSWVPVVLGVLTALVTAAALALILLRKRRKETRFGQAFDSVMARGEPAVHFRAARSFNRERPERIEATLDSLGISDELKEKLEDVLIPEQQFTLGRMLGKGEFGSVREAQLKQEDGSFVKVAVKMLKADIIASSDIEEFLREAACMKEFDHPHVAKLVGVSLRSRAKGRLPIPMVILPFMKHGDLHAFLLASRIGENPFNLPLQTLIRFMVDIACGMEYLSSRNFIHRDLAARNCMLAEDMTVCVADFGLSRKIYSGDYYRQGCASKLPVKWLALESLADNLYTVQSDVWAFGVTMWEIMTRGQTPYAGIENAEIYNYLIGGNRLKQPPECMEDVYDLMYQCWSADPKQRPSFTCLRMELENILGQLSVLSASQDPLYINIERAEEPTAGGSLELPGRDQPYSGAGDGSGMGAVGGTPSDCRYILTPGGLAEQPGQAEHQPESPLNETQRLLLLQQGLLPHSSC

SMILES | test | setting | endpoint | value
COc1ncccc1-c1cnn2ccc(N3CCN(C(=O)OC(C)C)CC3)nc12 | binding, competition with immobilised ligand | 1 µM | remaining binding | 100%
CC(C)(C)c1cc(C=C(C#N)C#N)cc(Br)c1O | enzyme activity, inhibitor | 0.5 µM | remaining activity | 110%
Cn1cncc1[C@@](O)(COc1ccc(C#N)cc1-c1ccc(OC(F)(F)F)cc1)c1ccc(C#N)cc1 | cell-free assay, competition with immobilised ligand | 1 µM | remaining binding | 100%
O=c1[nH]c2ccccc2n1C1CCN(Cc2ccc(-c3[nH]c4cc5ncnc5cc4nc3-c3ccccc3)cc2)CC1 | cell-free assay | 0.5 µM | remaining signal | 103%
Cc1nn(C)cc1-c1nc2c(N3CCN(Cc4ccc(Cl)cc4)CC3)c(Cl)cnc2[nH]1 | binding, competition with immobilised ligand | 1 µM | remaining binding | 73%
N#CC1(c2ccccn2)CCN(Cc2cc(C(=O)O)c(=O)n3ccccc23)CC1 | cell-free assay, competition with immobilised ligand | 1 µM | remaining binding | 98%
Cn1cc(-c2cc(F)cc(N3CCn4c(cc5c4CCCC5)C3=O)c2CO)cc(Nc2ccc(N3CCN(C4COC4)CC3)cn2)c1=O | enzyme activity, inhibitor | 0.1 µM | inhibition | 17%
C#Cc1n[nH]c2c(-c3cn([C@@H](C)c4ccccn4)c(=O)[nH]c3=O)cc(F)cc12 | enzyme activity, inhibitor | 0.1 µM | inhibition | 30.8%
Cn1cc(-c2cccc(N3CCc4c(sc5c4CC(C)(C)C5)C3=O)c2CO)cc(Nc2ccncn2)c1=O | enzyme activity, inhibitor | 1 µM | inhibition | 4%
C#Cc1n[nH]c2c(-c3cn([C@@H](C)c4ccccc4)c(=O)[nH]c3=O)cc(F)cc12 | enzyme activity, inhibitor | 0.1 µM | inhibition | 47.7%
